Laboratory results from ChEMBL document CHEMBL4052792, “3-Hydroxykynurenine, a Tryptophan Metabolite Generated during the Infection, Is Active Against Trypanosoma cruzi” (ACS Med Chem Lett, 2017).
Calls of active or inactive are those of the source. The rule behind the calls is not given here.

Key:
Trypanosoma cruzi [1] = experiment: Trypanocidal activity against Trypanosoma cruzi Tulahuen trypomastigotes assessed as reduction in parasites after 24 to 48 hrs by trypan blue assay; type: functional
Method in brief: (§1)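 Bloodstream trypomastigotes were incubated at 37 °C in culture medium alone or with increasing doses for 24, 48 and 72 h. Parasite death was scored as percentage by trypan blue exclusion. Results are means ± SD of three independent experiments.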

Trypanosoma cruzi [2] = experiment: Trypanocidal activity against Trypanosoma cruzi Tulahuen amastigotes infected in BALB/C mouse bone marrow derived macrophages assessed as endocytic index at 1500 uM treated for 24 hrs followed by compound washout measured after 48 hrs by immunofluorescence assay (reference value: 213.66 +/- 58.79); type: functional
[3] = Induction of apoptosis in BALB/C mouse BMDM assessed as cells with hypodiploid DNA content at 10000 uM after 24 hrs by FITC/propidium iodide staining based flow cytometric analysis (reference value: 29.9%); type: functional
Jurkat = experiment: Cytotoxicity against human Jurkat cells assessed as reduction in cell viability at 0.2 to 2000 uM after 24 hrs by trypan blue exclusion assay; type: cell-based
Method in brief: (§2)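 Mammalian cells (human PBMC, Swan 71, Jurkat; bone marrow-derived macrophages; J774) were exposed to 3-HK at 0.2 to 2000 μM for 24 h. Viability was then scored by trypan blue exclusion.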

[4] = Cytotoxicity against BALB/C mouse BMDM assessed as reduction in cell viability at 0.2 to 2000 uM after 24 hrs by trypan blue exclusion assay; type: cell-based; method in brief: as §2
Trypanosoma cruzi [5] = experiment: Trypanocidal activity against Trypanosoma cruzi Tulahuen amastigotes infected in BALB/C mouse bone marrow derived macrophages assessed as reduction intracellular parasite growth after 24 hrs by immunofluorescence assay; type: functional, cell-based
Method in brief: (§3)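 Macrophages were infected with trypomastigotes and treated with 3-HK for 24 h. Immunofluorescence counts were made at 72 h post-infection. Intracellular parasites per 200 cells were expressed relative to medium-treated cultures, and infected cells were counted among 200 macrophages. Data are means ± SD of four independent experiments.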

Trypanosoma cruzi [6] = experiment: Trypanocidal activity against Trypanosoma cruzi Tulahuen trypomastigotes in culture medium after 48 hrs by trypan blue assay
[7] = Induction of apoptosis in BALB/C mouse BMDM assessed as cells with hypodiploid DNA content at 20 uM after 24 hrs by FITC/propidium iodide staining based flow cytometric analysis (reference value: 29.9%); type: functional
Trypanosoma cruzi [8] = experiment: Trypanostatic activity against Trypanosoma cruzi Tulahuen amastigotes infected in BALB/C mouse bone marrow derived macrophages assessed as effect on flagellar pocket at 20 uM after 24 hrs by transmission electron microscopic analysis; type: functional
Method in brief: (§4)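 Bone marrow-derived macrophages were infected for 24 h, then exposed to 20 μM for 24 h or left untreated. Intracellular amastigote ultrastructure was examined by transmission electron microscopy, covering mitochondrion, nucleus, kinetoplast, flagellum, flagellar pocket, subpellicular microtubules and cytoplasmic structures.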

Trypanosoma cruzi [9] = experiment: Trypanocidal activity against Trypanosoma cruzi Tulahuen amastigotes infected in BALB/C mouse bone marrow derived macrophages assessed as endocytic index at 20 uM treated for 24 hrs followed by compound washout measured after 48 hrs by immunofluorescence assay (reference value: 213.66 +/- 58.79); type: functional
Trypanosoma cruzi [10] = experiment: Trypanocidal activity against Trypanosoma cruzi Tulahuen amastigotes infected in BALB/C mouse bone marrow derived macrophages assessed as endocytic index at 400 uM treated for 24 hrs followed by compound washout measured after 48 hrs by immunofluorescence assay (reference value: 213.66 +/- 58.79); type: functional
PBMC [11] = experiment: Cytotoxicity against human PBMC assessed as reduction in cell viability at 0.2 to 2000 uM after 24 hrs by trypan blue exclusion assay; type: cell-based; method in brief: as §2
Trypanosoma cruzi [12] = experiment: Trypanocidal activity against Trypanosoma cruzi Tulahuen amastigotes infected in BALB/C mouse bone marrow derived macrophages assessed as endocytic index at 1200 uM treated for 24 hrs followed by compound washout measured after 48 hrs by immunofluorescence assay (reference value: 213.66 +/- 58.79); type: functional
Trypanosoma cruzi [13] = experiment: Trypanocidal activity against Trypanosoma cruzi Tulahuen amastigotes infected in BALB/C mouse bone marrow derived macrophages assessed as parasite infected macrophages at 400 uM treated for 24 hrs followed by compound washout measured after 48 hrs by immunofluorescence assay (reference value: 26.84 +/- 7.81%); type: functional
Trypanosoma cruzi [14] = experiment: Trypanocidal activity against Trypanosoma cruzi Tulahuen amastigote forms infected in BALB/C mouse bone marrow derived macrophages assessed as decrease in parasite growth at 200 uM after 72 hrs by immunofluorescence assay; type: functional; method in brief: as §3
Trypanosoma cruzi [15] = experiment: Ratio of IC50 for Trypanosoma cruzi Tulahuen trypomastigotes infected in BALB/C mouse bone marrow derived macrophages to IC50 for Trypanosoma cruzi Tulahuen amastigotes infected in BALB/C mouse bone marrow derived macrophages; type: functional
Trypanosoma cruzi [16] = experiment: Induction of mitochondrial membrane depolarization in Trypanosoma cruzi Tulahuen trypomastigotes at 2000 uM after 24 hrs by Rh123/propidium iodide staining-based flow cytometric analysis (reference value: 3.25 +/- 1.66%); type: functional
Method in brief: (§5)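 Trypomastigotes were treated with 3-HK for 24 h at 37 °C, then incubated with PI plus Rh123. Rh123 fluorescence was read by flow cytometry in PI-negative (live) parasites. The depolarized fraction was taken as the low-fluorescence M2 population. Index of variation = (treated median − control median)/control median. Three experiments were run.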

Trypanosoma cruzi [17] = experiment: Trypanocidal activity against Trypanosoma cruzi Tulahuen amastigotes infected in BALB/C mouse bone marrow derived macrophages assessed as parasite infected macrophages at 1500 uM treated for 24 hrs followed by compound washout measured after 48 hrs by immunofluorescence assay (reference value: 26.84 +/- 7.81%); type: functional
PBMC [18] = experiment: Cytotoxicity against human PBMC assessed as reduction in cell viability at 1200 to 2000 uM after 48 hrs by trypan blue exclusion assay; type: cell-based
Method in brief: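 Human PBMC and Jurkat cells were treated for 48 h with a range of 3-HK concentrations or left untreated. Viable cells were counted under light microscopy by trypan blue exclusion. Data are means ± SD of four independent experiments.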

[19] = Induction of apoptosis in BALB/C mouse BMDM assessed as cells with hypodiploid DNA content at 4000 uM after 24 hrs by FITC/propidium iodide staining based flow cytometric analysis (reference value: 29.9%); type: functional
Trypanosoma cruzi [20] = experiment: Induction of mitochondrial membrane depolarization in Trypanosoma cruzi Tulahuen trypomastigotes at 8000 uM after 24 hrs by Rh123/propidium iodide staining-based flow cytometric analysis (reference value: 3.25 +/- 1.66%); type: functional; method in brief: as §5
Trypanosoma cruzi [21] = experiment: Trypanostatic activity against Trypanosoma cruzi Tulahuen amastigotes infected in BALB/C mouse bone marrow derived macrophages assessed as effect in subpelicullar microtubules at 20 uM after 24 hrs by transmission electron microscopic analysis; type: functional; method in brief: as §4
J774 = experiment: Cytotoxicity against mouse J774 assessed as reduction in cell viability at 0.2 to 2000 uM after 24 hrs by trypan blue exclusion assay; type: cell-based; details: j774, 24 h; method in brief: as §2
Trypanosoma cruzi [22] = experiment: Trypanocidal activity against Trypanosoma cruzi Tulahuen trypomastigotes assessed as increase in parasite death up to 72 hrs by trypan blue assay; type: functional; method in brief: as §1
Trypanosoma cruzi [23] = experiment: Trypanocidal activity against Trypanosoma cruzi Tulahuen amastigotes infected in BALB/C mouse bone marrow derived macrophages assessed as endocytic index at 2 uM treated for 24 hrs followed by compound washout measured after 48 hrs by immunofluorescence assay (reference value: 213.66 +/- 58.79); type: functional
Trypanosoma cruzi [24] = experiment: Trypanocidal activity against Trypanosoma cruzi Tulahuen amastigotes infected in BALB/C mouse bone marrow derived macrophages assessed as endocytic index at 1800 uM treated for 24 hrs followed by compound washout measured after 48 hrs by immunofluorescence assay (reference value: 213.66 +/- 58.79); type: functional

For Nc1c(O)cccc1C(=O)C[C@H](N)C(=O)O, which IC50 (Trypanosoma cruzi [1]) is on record?
The IC50 was 200 to 1200 µM.

And the Activity (Trypanosoma cruzi [2])?
The Activity was 124.36.

What about the Activity [3] of the same molecule?
The Activity was 29.5%.

What about the Activity (Jurkat) of the same molecule?
Its Activity is “Non-Toxic”.

And the Activity [4]?
Its Activity is “Non-Toxic”.

What about the IC50 (Trypanosoma cruzi [5]) of the same molecule?
The IC50 was 0.2 µM.

What about the IC50 (Trypanosoma cruzi [6]) of the same molecule?
Its IC50 is 200 µM.

And the Activity [7]?
Its Activity is 25.9%.

And the Activity (Trypanosoma cruzi [8])?
Its Activity is “inactive”.

And the Activity (Trypanosoma cruzi [9])?
The Activity was 51.74.

What about the Activity (Trypanosoma cruzi [10]) of the same molecule?
Its Activity is 89.81.

What about the Activity (PBMC [11]) of the same molecule?
Its Activity is “Non-Toxic”.

What about the Activity (Trypanosoma cruzi [12]) of the same molecule?
Its Activity is 106.06.

What about the Activity (Trypanosoma cruzi [13]) of the same molecule?
The Activity was 14.66%.

What about the Activity (Trypanosoma cruzi [14]) of the same molecule?
The Activity was “Active”.

What about the “Ratio IC50” value (Trypanosoma cruzi [15]) of the same molecule?
The value was 6000.

And the Activity (Trypanosoma cruzi [16])?
The Activity was 12.1%.

And the Activity (Trypanosoma cruzi [17])?
Its Activity is 18.07%.

What about the Activity (PBMC [18]) of the same molecule?
The Activity was “Toxic”.

What about the Activity [19] of the same molecule?
The Activity was 30.9%.

What about the Activity (Trypanosoma cruzi [20]) of the same molecule?
Its Activity is 40.7%.

And the Activity (Trypanosoma cruzi [21])?
The Activity was “inactive”.

And the Activity (J774)?
The Activity was “Non-Toxic”.

What about the Activity (Trypanosoma cruzi [22]) of the same molecule?
Its Activity is “Dose-dependent effect”.

What about the Activity (Trypanosoma cruzi [23]) of the same molecule?
The Activity was 60.59.

What about the Activity (Trypanosoma cruzi [24]) of the same molecule?
Its Activity is 110.69.
